Measured values from different studies.
Lines come from different studies, so protocols differ.
Read-out: cell growth or viability

Compound	cell line	technique	concentration	time	quantity	result
CCOc1ccc(C(=O)CC(SCc2ccc(Cl)cc2)C(=O)O)cc1 (stereo not shown)	U2OS	MTT		48 h	EC50	130 µM
[NH2][Pt]([NH2])([Cl])[Cl]	HeLa	SRB			GI50	1.9 µM
C[C@H](Nc1ccc2c(c1)OCCn1cc(N3C(=O)OC[C@H]3C(F)F)nc1-2)C(N)=O	Detroit 562	ATP luminescence		5 days	EC50	0.0831 µM
Cc1nc(Nc2ncc(C(=O)Nc3c(C)cccc3Cl)s2)cc(N2CC[C@H](O)C2)n1	P3HR-1	ATP luminescence	10 µM	72 h	inhibition	51%
Cc1cc(=O)oc2cc(OCCCCSC#N)ccc12	HeLa	SRB			GI50	1.9 µM
CCOc1ccc(-c2cc(C(=O)O)c(-c3ccc(Cl)cc3)o2)cc1	U2OS	MTT		48 h	EC50	48 µM
CCC(=CCc1c(O)cc2c(c1O)C(=O)C[C@@H](c1ccccc1O)O2)CC	HeLa	MTT	15 µM	48 h	inhibition	0.607%
O=c1[nH]cc(F)c(=O)[nH]1	HeLa	SRB			GI50	4.4 µM
CCOc1ccc(C(=O)CC(SCc2ccc(Cl)cc2)C(=O)OC)cc1 (stereo not shown)	U2OS	MTT		48 h	EC50	15.7 µM
CCC(=CCc1c(O)cc2c(c1O)C(=O)CC(c1ccc(O)cc1)O2)CC (stereo in doubt)	HeLa	MTT	6.25 µM	48 h	inhibition	9.54%
